Compound activity deposited in PubChem BioAssay by several laboratories.
PHOSPHO1 block: blocks human PHOSPHO1 phosphatase activity | Q8TCT1 | recombinant PHOSPHO1, absorbance phosphatase assay | AID 1565 | inhibition, % at 13.3 µM | 1.1% of 290,000 active; in the data active = inhibition above about 60%
PKD1 inh: inhibitors of human PKD1 kinase | Q15139 | PKD1 kinase fluorescence polarization assay | 0.056% of 200,000 active | inhibition, % (concentration not given with the values); in the data active = inhibition above about 50%
p47phox inh: blocks human p47phox regulatory protein of NADPH oxidases; P14598; 0.53% of 220,000 active; inhibition, % at 24.7 µM; AID 1274; p47phox/p22phox peptide binding, fluorescence polarization, 2 h;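 active = inhibition above about 30%, limit read from the data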;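 note: 0% = p47phox with labelled peptide and 100% = labelled peptide alone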
Target sequence (P14598 whole entry, looked up): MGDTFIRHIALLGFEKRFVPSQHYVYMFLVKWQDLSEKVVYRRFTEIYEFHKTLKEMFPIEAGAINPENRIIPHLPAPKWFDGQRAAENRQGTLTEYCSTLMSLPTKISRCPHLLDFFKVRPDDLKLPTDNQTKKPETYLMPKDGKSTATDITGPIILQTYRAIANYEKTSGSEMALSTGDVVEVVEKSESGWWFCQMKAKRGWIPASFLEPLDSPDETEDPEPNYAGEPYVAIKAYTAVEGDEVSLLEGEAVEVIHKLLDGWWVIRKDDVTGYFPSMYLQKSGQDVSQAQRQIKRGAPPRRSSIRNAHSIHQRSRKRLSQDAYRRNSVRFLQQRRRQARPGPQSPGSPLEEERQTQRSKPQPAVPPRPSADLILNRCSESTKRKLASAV
ABCG2 inh: inhibitors of human ABCG2 transporter, ABCB1 counter-screen; inhibition, % at 6.6 µM; 0.1% of 190,000 active; Q9UNQ0; AID 1325; IgMXP3 cells, JC-1 efflux, flow cytometry;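 active = inhibition above 80%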;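 note: 0% = DMSO and 100% = nicardipine control wells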
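Assay system – ABCG2 IgMXP3 and barcoded ABCB1 CCRF-Adr cell mix · Input – 3 million cells/mL in well · Reagent – JC-1 fluorescent substrate · Compound – single test compound dose, 6.6 µM final · Timing – 10 min exposure at 25 °C with rotation, no wash · Detection – flow cytometry of retained JC-1 fluorescence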
HSV replic up: HSV replication enhancement | HSV replication augmentation in cells, fold increase | 0.005% of 220,000 active | maximum fold increase | AID 1956; in the data active = maximum fold increase above about 1.5; inconclusive = no clear call, values can overlap the other calls; tested in PC3 cells
ABCB1 block: inhibitors of human ABCB1 transporter, ABCG2 counter-screen; 0.067% of 190,000 active; inhibition, % at 6.6 µM; P08183; CCRF-Adr cells, JC-1 efflux, flow cytometry; in the data active = inhibition above about 40%;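 note: 0% = vehicle and 100% = reference inhibitor; higher value means more JC-1 retained so stronger ABCB1 efflux block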
Active calls of the source: *; i = inactive; ? = inconclusive; · = no result shown. Hits are enriched below; roughly 1.6% of the tested compounds scored in any of these assays.

SMILES	PHOSPHO1 block	PKD1 inh	p47phox inh	ABCG2 inh	HSV replic up	ABCB1 block
S=c1[nH]nc(Cc2c[nH]c3ccccc23)o1	61*	-2	0	-1	i	-1
CCC(C)N1CCC(Oc2ccc(C(=O)NCc3ccccn3)cc2)CC1 (stereo not drawn)	28	·	·	·	·	·
Cc1ccc(NC(=O)CC2C(=O)NCCN2C(=O)c2ccc(F)cc2)cc1 (stereo not drawn)	9	·	·	·	·	·
CCc1ccccc1NC(=S)Nn1cnnc1	61*	·	·	·	·	·
Clc1ccccc1-c1nn2c(Cn3cnc4ccccc43)nnc2s1	84*	-43	-2	0	·	0
Cc1ccc(/C=N/NC(=O)CNC(=O)c2cccs2)cc1	66*	·	·	·	·	·
O=C(Cn1cc2c(n1)CCCCC2)NCc1ccccn1	1	3	43*	0	?	0
Cc1cc(-c2nsc(=O)o2)c(S(C)(=O)=O)s1	69*	-8	-7	1	·	1
CCn1c(=S)[nH]c2ccccc21	71*	-6	-6	0	i	0
O=C(CC12CCC(CC1)C2)NCc1ccc2c(c1)OCO2	3	-1	1	0	i	0
CCc1cc(C(=O)N2CCOCC2)c(NC2=NS(=O)(=O)c3ccccc32)s1	84*	-3	-11	-3	i	0
CN1CSC2=C(C#N)C(c3cccc(OCc4ccccc4)c3)CC(=O)N2C1 (stereo not drawn)	20	10	-15	-2	i	-1
Cc1ccc(-c2ccc(SCC(=O)NC3CCCCC3)nn2)cc1	62*	·	·	·	·	·
CCOC(=O)c1c(CSc2ccccc2)n(C)c2cc(Br)c(OCC(O)CNC(CO)(CO)CO)cc12 (stereo not drawn)	1	-2	42*	10	i	1
Cc1cc(C(=O)CSc2nnc(-c3ccco3)o2)c(C)n1Cc1ccco1	1	-10	-10	10	·	2
CN(c1cccc(NC(=O)Nc2cccc(Cl)c2)c1)S(C)(=O)=O	22	-4	-13	54	i	1
O=C(CCC(=O)N(CC(=O)NC1CCCC1)Cc1ccccc1Cl)Nc1nccs1	6	·	·	·	·	·
N=C(N)SCc1cn(-c2ccccc2)nc1-c1ccc(Br)cc1	19	-4	54*	2	i	2
O=C1CCN(CCCc2ccccc2)CCN1[C@H](CO)Cc1ccccc1	4	·	·	·	·	·
CN(C)CCCN(Cc1ccccc1)C(=S)Nc1cccc(C(F)(F)F)c1	-11	2	-8	39	i	0
O=C(CCc1cn2ccccc2n1)NC1CCCc2c1cnn2-c1ccccc1F (stereo not drawn)	75*	·	·	·	·	·
CC(CCCC(C)(C)O)NC(=O)c1cc(COc2ccc3ncccc3c2)on1 (stereo not drawn)	41	2	2	-1	i	1
CCOC(=O)C(C)Sc1nnc(Cc2cc(=O)[nH]c(=O)[nH]2)n1-c1ccc(Cl)cc1 (stereo not drawn)	4	-5	-12	2	i	0
COc1ccc(C2CC(c3ccccc3)=NN2C(=O)CCCC(=O)O)cc1 (stereo not drawn)	31	·	·	·	·	·
COc1ccccc1N1CCN(Cc2ccc(O)c3ncccc23)CC1	40	-1	-4	8	i	1
SMILES	PHOSPHO1 block	PKD1 inh	p47phox inh	ABCG2 inh	HSV replic up	ABCB1 block
Cc1ccc(S(=O)(=O)N/N=C/c2cc(Br)c(C)o2)cc1	91*	14	-2	0	i	0
Cc1noc(C)c1C(=O)OCC(=O)Nc1c(F)cccc1F	-2	-2	-5	1	i	0
C=CCC1(/C=N/O)CCOC(C)(C)C1 (stereo not drawn)	24	·	64*	·	i	·
O=C(NCCN1CCCC1)c1ccc(Cn2c(=S)[nH]c3cc4c(cc3c2=O)OCO4)cc1	71*	-3	-5	2	i	0
O=C(Nc1ccc(N2CCOCC2)cc1)C1CC(=O)N(c2ccc(F)cc2)C1 (stereo not drawn)	1	1	2	1	i	0
Cc1ccc(C(=O)CSc2nnc(CNc3ccc(C)cc3C)n2Cc2ccco2)cc1	-16	-6	-9	11	i	2
CCOC(=O)c1c(N)sc(-c2ccccc2)c1C	-4	-6	14	18	i	1
Cc1ccc(-c2cc(-c3ccccc3)[nH]c(=S)c2C#N)cc1	-46	-5	-13	-3	i	-4
CCc1ccc(C(=O)c2ccccc2C(=O)O)s1	38	-3	-2	0	i	0
CCOc1ccc(NC(=O)c2ccc3c(c2)CCN3S(C)(=O)=O)cc1	-1	·	·	·	·	·
CCOc1cc(N2CCOCC2)c(OCC)cc1NC(C)C(=O)N1CCN(CC)CC1 (stereo not drawn)	23	2	67*	5	i	1
N#CC1=C2SCN(Cc3ccco3)CN2C(=O)CC1c1ccccc1F (stereo not drawn)	83*	-2	-7	6	i	0
COc1ccc(NC(=O)c2ccc(CNc3c(N4CCCC4)c(=O)c3=O)cc2)cc1Cl	66*	·	-14	·	i	·
CC1CC(C)CN(C(=O)COC(=O)Cc2ccc(Br)cc2)C1 (stereo not drawn)	14	·	·	·	·	·
CC[n+]1c(/C=C2\C=C(C)CC(C)C2)sc2ccccc21 (stereo not drawn)	102*	1	-11	-2	i	-2
CCOc1ccc(CNC(=S)N/N=C/c2ccncc2)cc1	1	5	-10	4	i	0
CC1(C)Cc2c(oc3ncn4ncnc4c23)CO1	13	14	-8	1	i	0
c1ccc(CCc2nn3c(Cn4cnc5ccccc54)nnc3s2)cc1	69*	5	2	0	i	0
COc1ccc(/C=C2\SC(=O)N(CC(=O)NNC(=O)c3ccccc3O)C2=O)cc1OC	-22	-3	34*	-5	i	-1
CC(Sc1nnc(-c2ccccc2)c(-c2ccccc2)n1)C(=O)N1CCc2ccccc21 (stereo not drawn)	-1	-5	-12	22	i	5
Cc1noc(C)c1CSc1nnc(-c2ccccc2)n1Cc1ccco1	45	-9	-17	5	i	-1
CCC(=O)/C=C1\Sc2ccc(OC)cc2N1CC	28	46	-6	9	i	5
CC(=O)NC(CC(=O)O)c1ccc([N+](=O)[O-])cc1 (stereo not drawn)	-4	·	1	·	i	·
CCC(=O)c1ccc(N2CCC(C)CC2)c(F)c1	1	-5	0	2	i	1
CC1=NC(=O)C(N=Nc2cccc(O)c2)N1c1ccccc1 (stereo not drawn)	95*	4	-1	0	i	0
CCN1C(=S)N[C@@H](CCc2ccccc2)C(C(=O)OC)=C1C	-2	·	·	·	·	·
CCn1c(SCC(=O)N2CCC(C)CC2)nc2c(c1=O)SC(C)C2 (stereo not drawn)	38	·	·	·	·	·
